Assay results pooled from the literature.
Protocols differ between the studies behind these lines.
Target: Rhodopsin kinase GRK1 (GRK1, Homo sapiens, UniProt Q15835)
Sequence (Q15835 1-563, as in one of the studies): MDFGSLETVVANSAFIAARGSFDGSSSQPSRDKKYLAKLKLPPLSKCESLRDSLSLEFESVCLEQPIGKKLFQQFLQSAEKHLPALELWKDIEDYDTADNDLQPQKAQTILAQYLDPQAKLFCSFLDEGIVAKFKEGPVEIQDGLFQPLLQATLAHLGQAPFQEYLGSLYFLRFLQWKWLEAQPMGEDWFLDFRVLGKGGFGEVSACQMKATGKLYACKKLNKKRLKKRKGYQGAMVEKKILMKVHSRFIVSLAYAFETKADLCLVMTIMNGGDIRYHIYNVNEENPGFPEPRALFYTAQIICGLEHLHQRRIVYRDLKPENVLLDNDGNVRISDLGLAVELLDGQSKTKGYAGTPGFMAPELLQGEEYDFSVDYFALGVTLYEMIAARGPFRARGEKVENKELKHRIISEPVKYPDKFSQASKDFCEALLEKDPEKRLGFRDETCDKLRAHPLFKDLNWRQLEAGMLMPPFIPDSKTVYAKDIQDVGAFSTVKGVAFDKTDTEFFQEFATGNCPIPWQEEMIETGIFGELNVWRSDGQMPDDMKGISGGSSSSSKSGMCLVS

SMILES	test	conditions	endpoint	value
CCN1CCC2(CC1)NC(=O)c1c(c3ccc(Cl)c(Cl)c3n1C)C2C#N (racemic)	thermal stability, DSF	10 µM	ΔTm	1.2 °C
Cc1sc(C(=O)NC2COC2)cc1-n1cc(NC(=O)Nc2c(F)cccc2Cl)cn1	enzyme activity, inhibitor	10 µM	remaining activity	113%
Cc1ccc(C(=O)NCc2ccsc2)cc1C#Cc1cn(C(C)C)c2ncnc(N)c12	enzyme activity, inhibitor	1 µM	activity vs control	106%
O=C(NS(=O)(=O)c1ccc(NCC2CCOCC2)c([N+](=O)[O-])c1)c1ccc(N2CCN(Cc3ccc(C(F)(F)F)cc3-c3ccc(Cl)cc3)CC2)cc1Oc1cnc2[nH]ccc2c1	cell-free assay, competition with immobilised ligand	1 µM	remaining binding	100%
Cn1c2c(Cl)c(Cl)ccc2c2cn[nH]c(=O)c21	thermal stability, DSF	10 µM	ΔTm	1.3 °C
COc1ccc2cc(OCC3(C(=O)O)CN(C(=O)c4ccc(F)cc4)C3)ccc2c1	cell-free assay, competition with immobilised ligand	1 µM	remaining binding	100%
Cn1c2c(c3ccc(Cl)c(Cl)c31)C(C#N)C1(CCN(C(=O)OC(C)(C)C)CC1)NC2=O (racemic)	thermal stability, DSF	10 µM	ΔTm	0 °C
CC(C)(O)[C@H]1CC[C@H](Nc2ccc3ncc(-c4cccc(C(F)(F)F)c4)n3n2)CC1	enzyme activity, inhibitor	1 µM	remaining activity	89.2%
Cn1c2c(c3ccc(Cl)c(Cl)c31)C(C#N)C1(CCNCC1)NC2=O (racemic)	thermal stability, DSF	10 µM	ΔTm	2.4 °C
Cc1cnc(NC2CCOCC2)nc1-n1cnc(C(=O)NC(CN)c2cc(F)cc(Cl)c2)c1 (stereo not drawn)	enzyme activity, inhibitor, radiometric	1 µM	remaining activity	98%
CN1CC(Oc2cnc(C#N)cc2-c2ccn3nc(NC(=O)C4CC4)cc3c2)C1	enzyme activity, inhibitor	1 µM	inhibition	1%
NS(=O)(=O)c1cc(NC(=O)Cc2ccccc2)ccc1Oc1cccc(Cl)c1	cell-free assay, competition with immobilised ligand	1 µM	remaining binding	83%
O=C(Nc1cnn(-c2csc(C(=O)NC3COC3)c2)c1)Nc1c(F)cccc1Cl	enzyme activity, inhibitor	5 µM	remaining activity	92.9%
Cn1c2c(c3ccc(Cl)c(Cl)c31)C(C#N)C1(CCCC1)NC2=O (stereo not drawn)	thermal stability, DSF	10 µM	ΔTm	0 °C
CNCc1ccccc1-c1csc([C@H](C)Nc2nc(C)nc3cc(OC)c(OC)cc23)c1	cell-free assay, competition with immobilised ligand	1 µM	remaining binding	100%
